APJ antag: antagonists of human apelin receptor APJ, primary screen, CHO-K1 cells, beta-arrestin complementation, luminescence; 330,000 tested, 0.32% active; P35414; inhibition, % at 20 µM;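 active means inhibition above about 40% at 20 µM, limit read from the data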;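 further: cells challenged with 10 nM apelin-13 agonist together with compound; plate controls were apelin-13 plus DMSO wells for no effect and DMSO wells lacking apelin-13 for full effect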
CXCR6 block: CXCR6 receptor inhibitors, primary screen, cell-based, beta-arrestin, luminescence, CHO-K1 PathHunter, 1536-well; C-X-C chemokine receptor type 6 (Homo sapiens), O00574; inhibition, % at 20 µM; 360,000 tested, 0.36% active; in the data active means inhibition above about 34%, passing the limit was not always enough;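 further: antagonist mode with CXCL16 agonist at 10 nM final; 0% = 10 nM CXCL16 with DMSO and 100% = unstimulated wells without agonist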
CCR6 antag: CCR6 receptor antagonists, primary screen, cell-based, CHO-K1, luminescence, beta-arrestin, uHTS | CHO-K1 CCR6 PathHunter beta-arrestin, CCL20-stimulated | inhibition, % at 20 µM | 340,000 tested, 0.49% active | AID 493098, 2011;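 active means compounds whose inhibition of the agonist-driven luminescence signal at 20 µM reaches about 50%, limit read from the data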;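 further: cells stimulated with CCL20 at 14 nM final; plate controls were DMSO with CCL20 for no effect and DMSO without agonist for full effect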
APJ agonist: agonists of human apelin receptor APJ, primary screen, CHO-K1 cells, PathHunter beta-arrestin, luminescence | AID 2520, 2010 | activation, % at 20 µM | P35414 | 0% DMSO wells, 100% apelin | 330,000 tested, 0.11% active;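 active means activation more than six SD over the plate average, tested at 20 µM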;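 further: 0% = DMSO alone and 100% = apelin-13 at 10 nM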
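Assay system: CHO-K1 APJ beta-arrestin complementation cell line / Compound: single test compound dose, 20 µM final, 1% DMSO / Times: overnight seeding, 90 min compound at 25 °C, 1 h detection / Technique: beta-gal luminescence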
EBI2 block: EBI2 receptor antagonists, beta-arrestin recruitment, primary screen, cell-based, luminescence, 7a,25-OHC stimulation, uHTS; 7a,25-OHC stimulated; 360,000 tested, 0.81% active; inhibition, % at 5 µM; G-protein coupled receptor 183 (Homo sapiens), P32249; AID 651636, 2012; in the data active means inhibition above about 38%;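 further: enzyme fragment complementation signal reports receptor beta-arrestin coupling in cells; 0% = agonist plus DMSO wells and 100% = wells without agonist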
Target sequence (P32249 whole entry, looked up, the tested form may be a part): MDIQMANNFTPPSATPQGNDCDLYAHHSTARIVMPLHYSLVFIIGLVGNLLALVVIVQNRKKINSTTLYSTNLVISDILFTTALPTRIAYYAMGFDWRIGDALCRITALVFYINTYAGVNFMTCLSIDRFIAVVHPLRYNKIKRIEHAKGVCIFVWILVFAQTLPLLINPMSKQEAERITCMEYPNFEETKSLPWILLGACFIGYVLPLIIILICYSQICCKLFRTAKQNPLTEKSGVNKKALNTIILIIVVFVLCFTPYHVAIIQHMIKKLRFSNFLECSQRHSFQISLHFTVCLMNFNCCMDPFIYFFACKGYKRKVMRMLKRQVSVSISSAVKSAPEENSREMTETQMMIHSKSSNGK
HTR2A ag: mouse Htr2a agonists via beta-arrestin recruitment, primary screen, cell-based, luminescence | 5-hydroxytryptamine receptor 2A (Mus musculus), P35363 | CHO-K1 mHTR2A beta-arrestin complementation; percent of 30 µM serotonin response | activation, % at 7.6 µM | 360,000 tested, 0.66% active;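 active means activation above a run cutoff, the mean activation of all tested compounds plus 3 SD, cut at about 14% in these data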;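 further: 0% = plate median of compound wells and 100% = 30 µM serotonin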
MOR ag counter: OPRM1 agonists via beta-arrestin recruitment, confirmation, counter-screen for mouse HTR2A agonist project, cell-based, luminescence, single concentration; shares compounds with HTR2A ag; U2OS OPRM1 beta-arrestin PathHunter; DMSO 0%, DAMGO 9.3 µM 100%; activation, % at 9.3 µM; 2,300 tested, 5.3% active; AID 624380, 2012;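 active means mean activation above the mean of DMSO-only wells plus 3 SD, cut at about 0.5% in these data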
HTR2A ag conf: mouse HTR2A agonists, beta-arrestin recruitment, confirmation, cell-based, luminescence, CHO-K1 PathHunter, triplicate | AID 624381, 2012 | 2,300 tested, 19% active | shares compounds with HTR2A ag | DMSO 0%, 30 µM serotonin 100% | activation, % at 7.6 µM;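 active means mean activation across triplicates above the hit threshold derived in the original primary screen, cut at about 15% in these data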
* hit, by the source's call. This is a sample that favours compounds with a hit; in the whole collection about 2.2% have one here.

O=C(O)c1[nH]c(-c2ccccc2)c2c1C(=O)N(C1CC1)C2=O was read as CXCR6 block -4, EBI2 block 1 and HTR2A ag -4.
`OC[C@@H]1CN(Cc2ccc(-c3ccccc3)cc2)C[C@H](n2cnc3c(NCc4ccncc4)ncnc32)O1` gave CXCR6 block -4, EBI2 block -10 and HTR2A ag -5.
Screening Cc1ccn2cc(CCNS(=O)(=O)c3ccc4c(c3)CCCC4)nc2c1 returned APJ antag 10, CXCR6 block 2, CCR6 antag 13, APJ agonist -7, EBI2 block -4, HTR2A ag 25*, MOR ag counter -1 and HTR2A ag conf -5.
Cc1nc(N2CCCC2)c2nnn(Cc3ccccc3Cl)c2n1 was read as APJ antag 1, CXCR6 block 18, CCR6 antag 2, APJ agonist 2, EBI2 block 9, HTR2A ag 18*, MOR ag counter -1 and HTR2A ag conf -2.
For O=C(COC(=O)/C=C/c1cccc(C(F)(F)F)c1)NC(=O)NC1CCCC1 the results were APJ antag -1, CXCR6 block -2, CCR6 antag -3, APJ agonist 5, EBI2 block -9, HTR2A ag 16*, MOR ag counter 0 and HTR2A ag conf -3.
`Cc1nc2cc(-c3ccc(Br)cc3)[nH]n2c(=O)c1Cl` gave APJ antag 11, CXCR6 block 3, CCR6 antag -28, APJ agonist 0, EBI2 block -3, HTR2A ag 18*, MOR ag counter -1 and HTR2A ag conf -3.
For COc1cc(NS(=O)(=O)c2ccc(-n3cccn3)cc2)cc(OC)c1 the results were CXCR6 block 3, EBI2 block 4 and HTR2A ag 3.
C[C@@H](NC(=O)Cn1cnc2c(OCc3ccccc3)ncnc21)c1cccc2ccccc12 was read as APJ antag 1, CXCR6 block 12, CCR6 antag 9, APJ agonist -3, EBI2 block 11, HTR2A ag 16* and HTR2A ag conf -1.
Screening Cc1cc(CSc2nc(C)cc(=O)[nH]2)c2ncccc2c1 returned APJ antag 5, CXCR6 block -3, CCR6 antag 10, APJ agonist -3, EBI2 block -16, HTR2A ag 16*, MOR ag counter -1 and HTR2A ag conf 3.
Screening Cc1ccc2c(c1)c1c3n2CCCNC3CCC1 (centres undefined) returned APJ antag 4, CXCR6 block 6, CCR6 antag 5, APJ agonist 2, EBI2 block -1 and HTR2A ag 1.
For COc1ccc2c(C)cc(=O)oc2c1 the results were CXCR6 block 3, CCR6 antag 5, EBI2 block -6, HTR2A ag 29*, MOR ag counter -1 and HTR2A ag conf 37*.
COc1cc(/C=C(/C#N)c2nc3ccccc3[nH]2)ccc1OCC(=O)Nc1ccccc1C was read as APJ antag -3, CXCR6 block 2, CCR6 antag -1, APJ agonist 19, EBI2 block 5 and HTR2A ag 6.
`Cc1cc(Cl)nc(-n2nc(C)cc2C)n1` gave APJ antag 3, CXCR6 block -12, CCR6 antag -1, APJ agonist -3, EBI2 block 4, HTR2A ag 16*, MOR ag counter -1 and HTR2A ag conf -3.
